Measurements gathered from unrelated publications.
Observed: cell growth or viability

Structure (SMILES) | cell line | assay | setting | endpoint | value
C=C(NC(=O)C(=C)NC(=O)c1csc(C2=N[C@@H]3c4csc(n4)[C@H]4NC(=O)c5csc(n5)[C@H]([C@](C)(O)[C@@H](C)O)NC(=O)[C@H]5CSC(=N5)/C(=C/C)NC(=O)[C@H]([C@@H](C)O)NC(=O)c5csc(n5)[C@]3(CC2)NC(=O)[C@H](C)NC(=O)C(=C)NC(=O)[C@H](C)NC(=O)[C@H]([C@@H](C)CC)N[C@@H]2C=Cc3c([C@H](C)O)cc(nc3[C@H]2O)C(=O)O[C@@H]4C)n1)C(N)=O | SQ20B |  |  | EC50 | 0.7 µM
O=c1c2cc(Cl)ccc2nc(-c2ccccc2)n1N=Cc1ccc(Cl)cc1Cl | LLC-PK1 | MTT | 72 h | IC50 | 264 µM
Cc1nc(Nc2ncc(C(=O)Nc3c(C)cccc3Cl)s2)cc(N2CC[C@H](O)C2)n1 | OCI-Ly7 | ATP luminescence | 10 µM, 72 h | inhibition | 57%
CC1(C)C[C@H]2[C@H]1CC[C@]1(C)CCC[C@@]2(n2cc(C(=O)O)nn2)C1 | HT-29 | CCK-8 | 10 µM | inhibition | < 50%
CCC(=O)NCc1ccc(-c2cnc(C3CN(C(=O)c4ccc(NC(=O)[C@@H]5CC(C)(C)CN5)s4)C3)s2)c2ccccc12 | IMR-90 | SRB | 7 days | GI50 | > 10 µM
CC1(C)C[C@H]2[C@H]1CC[C@]1(C)CCC[C@@]2(n2cc(C(=O)NCCN)nn2)C1 | HT-29 | CCK-8 | 10 µM | inhibition | 53.4%
O=c1c2cc(Cl)ccc2nc(-c2ccccc2)n1N=Cc1ccc2c(c1)OCO2 | LLC-PK1 | MTT | 72 h | IC50 | 60.2 µM
CC1(C)C[C@H]2[C@H]1CC[C@]1(C)CCC[C@@]2(n2cc(C(=O)Nc3ccc(Cl)cc3)nn2)C1 | HT-29 | CCK-8 | 50 µM | inhibition | 16.8%
O=c1c2cc(Cl)ccc2nc(-c2ccccc2)n1N=Cc1cccnc1 | LLC-PK1 | MTT | 72 h | IC50 | 326 µM
